Most compounds without a hit are left out; they make up all but 0.59% or so of the library.
TRPN1 ag: zebrafish TRPN1 channel agonists, primary screen, cell-based, HEK293, calcium fluorescence; HEK293 zebrafish TRPN1-YFP, Fluo-8 calcium fluorescence; 100% = response to 87 µM carbachol; activation, % at 3 µM; 220,000 tested, 0.18% active; AID 1424, 2008;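 active = activation above its plate's cutoff, the mean activation of test wells on that plate plus 3 SD, cut at about 19% in these data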
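Assay system: Zebrafish TRPN1-YFP in HEK293 cells | Incubation: Dye loading 1 h at 37 °C, then 30 min room temperature | Measured by: Kinetic Fluo-8 fluorescence, ex 470-495, em 515-575 nm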
OXTR agonist: human OXTR agonists, primary screen, fluorescence, CHO-OTR cells, Fluo-8 calcium | activation, % at 3 µM | 320,000 tested, 0.32% active | Fluo-8 calcium fluorescence; normalized: DMSO 0%, oxytocin 100% | AID 2435, 2010 | Oxytocin receptor (Homo sapiens), P30559;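 active = activation above the mean of all tested compounds plus 3 SD, cutoff set per screening run, cut at about 20% in these data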;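 note: peak over basal fluorescence ratio from a 100 s FLIPR kinetic read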
Target sequence (P30559 whole entry, looked up): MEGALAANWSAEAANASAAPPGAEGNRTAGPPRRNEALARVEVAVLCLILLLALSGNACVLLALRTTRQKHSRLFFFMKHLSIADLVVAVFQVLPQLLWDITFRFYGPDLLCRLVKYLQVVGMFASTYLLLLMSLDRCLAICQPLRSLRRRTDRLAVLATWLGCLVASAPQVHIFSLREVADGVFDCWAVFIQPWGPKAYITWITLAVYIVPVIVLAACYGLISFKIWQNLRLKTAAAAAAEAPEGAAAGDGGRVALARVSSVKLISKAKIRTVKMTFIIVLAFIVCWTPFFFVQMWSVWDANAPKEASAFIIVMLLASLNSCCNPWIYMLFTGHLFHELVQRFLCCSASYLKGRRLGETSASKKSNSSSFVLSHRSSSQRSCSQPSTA
V1aR counter: agonists of human V1a receptor, primary screen, counter-screen for OXTR agonist project, fluorescence, CHO-V1R cells; Fluo-8 calcium fluorescence, agonist mode; 0% DMSO, 100% 3 nM vasopressin; activation, % at 3 µM; 320,000 tested, 0.25% active;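 active = activation above the mean activation of all tested compounds plus 3 SD, per screening run, cut at about 20% in these data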;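 note: signal is peak over basal fluorescence ratio across a 100 second FLIPR read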
Target sequence (P37288 whole entry, looked up): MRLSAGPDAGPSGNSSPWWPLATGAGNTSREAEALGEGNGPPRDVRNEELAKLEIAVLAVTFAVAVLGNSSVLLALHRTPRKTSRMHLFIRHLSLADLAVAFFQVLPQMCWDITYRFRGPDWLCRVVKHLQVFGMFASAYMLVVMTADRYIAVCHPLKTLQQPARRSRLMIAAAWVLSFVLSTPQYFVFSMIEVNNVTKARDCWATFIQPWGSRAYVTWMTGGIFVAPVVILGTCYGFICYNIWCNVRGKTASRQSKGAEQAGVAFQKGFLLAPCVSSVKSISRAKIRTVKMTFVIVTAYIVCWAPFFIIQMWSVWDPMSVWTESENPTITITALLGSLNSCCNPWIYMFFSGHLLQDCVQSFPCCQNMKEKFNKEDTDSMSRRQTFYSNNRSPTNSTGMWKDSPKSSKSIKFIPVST
OXTR potentiate: human OXTR potentiators, primary screen, fluorescence, CHO-OTR cells, Fluo-8 calcium; Oxytocin receptor (Homo sapiens), P30559; Fluo-8 calcium fluorescence, potentiator mode; 0% = oxytocin EC15, 100% = EC100; activation, % at 3 µM; 320,000 tested, 0.061% active; AID 2445, 2010;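 active = activation above that plate's cutoff, the mean activation of tested compounds plus 3 SD, cut at about 6.6% in these data, passing the limit was not always enough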
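Assay system: CHO cell line stably expressing human OTR. Reagent: EC15 oxytocin agonist. Dosing: single dose, 3.0 µM nominal final compound concentration. Timing: compound 6 min at room temperature before oxytocin, 100 s read. Signal: kinetic Fluo-8 calcium fluorescence. Controls: oxytocin EC15 low and EC100 high.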
TRPML3 agonist: human TRPML3 channel agonists, primary screen, cell-based, HEK293 TRPML3-YFP, Fluo-8 calcium fluorescence, 3 µM; Mucolipin-3 (Homo sapiens), Q8TDD5; 100% = the carbachol control signal; activation, % at 3 µM; 220,000 tested, 0.29% active; AID 1448, 2008;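 active = activation above its plate's cutoff, the mean activation of the plate's test wells plus 3 SD, cut at about 12% in these data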
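Test system – HEK293 line with stable expression of human TRPML3-YFP channel · Control set – carbachol 87 µM final as high control (100%), DMSO as low control (0%) · Signal – Fluo-8 calcium dye fluorescence, ex 470-495, em 515-575 nm · Incubation – 1-h 37 °C dye load, 5-s basal, 120-s post-compound reads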
OXTR pot cf: human OXTR potentiators, confirmation, fluorescence, CHO-OTR cells, triplicate | shares compounds with OXTR potentiate | Fluo-8 calcium fluorescence, potentiation; scaled from low-dose to maximal oxytocin | activation, % at 3 µM | 180 tested, under 10 active | AID 434985, 2010;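 active = mean percent activation over triplicates above a cutoff set from solvent-only control plates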;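 note: compounds tested in the presence of an EC15 dose of oxytocin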
V1R ag confirm: V1a receptor agonists, calcium signal, confirmation, Fluo-8 calcium fluorescence, CHO-V1R cells; shares compounds with V1aR counter; agonist; activation, % at 3 µM; 180 tested, 20% active;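 active = average activation exceeds primary screen hit cutoff, cut at about 21% in these data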;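 note: peak over basal fluorescence ratio during a 100 s FLIPR read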
OXTR counter: human OXTR agonists, counter-screen for V1R agonist project, fluorescence, CHO-OTR cells, triplicate | shares compounds with V1aR counter | Fluo-8 calcium fluorescence | activation, % at 3 µM | 180 tested, 10% active | AID 434969, 2010;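 active = mean activation over three repeats above the cutoff from the earlier oxytocin receptor agonist screen, cut at about 20% in these data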;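 note: peak over minimum fluorescence ratio within a 100 second FLIPR read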
Large screens that a line does not name were inactive (follow-up assays come after a bar, where shown).

Cc1ccc(NS(=O)(=O)c2ccc(C(=O)N3CCC3)cc2)cc1	none (no result: TRPN1 ag, TRPML3 agonist)
OC(COc1ccc(F)cc1Cl)CN1CCC(Cc2ccccc2)CC1 (stereo not drawn)	V1aR counter 22.1 (no result: TRPN1 ag, TRPML3 agonist) | V1R ag confirm inactive | OXTR counter inactive
CCc1cccc(CN2CCC(CNC(=O)Nc3ccc(Cl)cc3)CC2)c1	none
Nc1c(C(=O)NCc2ccccc2)nnn1Cc1ccccc1	none
c1ccc(Nc2ccccc2Nc2ccccn2)nc1	TRPN1 ag 88.0, V1aR counter 49.5, TRPML3 agonist 67.6 | V1R ag confirm inactive | OXTR counter inactive
CCOc1ccc2ccccc2c1C(=O)NCC(c1ccc(N(C)C)cc1)N(C)C (stereo not drawn)	none (no result: TRPN1 ag, TRPML3 agonist)
Cc1ccc(CNC(=O)c2cccc3c2C(=O)c2ccc(N4CCCCC4)cc2S3(=O)=O)cc1	V1aR counter 22.3 (no result: TRPN1 ag, TRPML3 agonist) | V1R ag confirm inactive | OXTR counter inactive
CCCc1cc(=O)[nH]c(SCC(=O)c2c(N)n(C3CC3)c(=O)[nH]c2=O)n1	none (no result: TRPN1 ag, TRPML3 agonist)
ONC(=Nc1ccccc1Cl)c1ccccc1Cl	V1aR counter 20.5 | V1R ag confirm inactive | OXTR counter inactive
Fc1ccc(CSc2ccc3nnc(-c4cccs4)n3n2)cc1	V1aR counter 23.7 | V1R ag confirm inactive | OXTR counter inactive
CCCCN(C)S(=O)(=O)c1ccc(C(=O)Nc2nnc(-c3ccco3)o2)cc1	none
CCC(C)(C(=O)NC1CCCC1)N(Cc1cccs1)C(=O)Cc1cccs1 (stereo not drawn)	none
COc1cc(OC)c(OC)cc1/C=C1\Oc2cc(OS(C)(=O)=O)ccc2C1=O	V1aR counter 21.2 | V1R ag confirm inactive | OXTR counter inactive
COc1nccnc1NS(=O)(=O)c1ccc(N=Cc2c(C)[nH]n(-c3ccc(Cl)cc3)c2=O)cc1	none
CCOC(=O)CSc1nc2c(sc(=S)n2-c2ccccc2OC)c(=O)n1-c1ccccc1OC	none (no result: TRPN1 ag, TRPML3 agonist)
O=C(N=C1N=C2C=CC(Br)=CN2Cc2ccccc21)c1ccc([N+](=O)[O-])cc1[N+](=O)[O-]	none
COc1ccc2cc(S(=O)(=O)N3CCCCCC3)ccc2c1	none
CCNc1nc(NC(C)C)nc(N(C)C#N)n1	OXTR potentiate 13.1 | OXTR pot cf inactive
C/C(=N\NC(=O)C(C)Sc1ccccc1)c1ccc([N+](=O)[O-])cc1 (stereo not drawn)	none (no result: TRPN1 ag, TRPML3 agonist)
CCOc1ccc(NC2=NCC(=O)N2CCc2ccccc2)cc1	V1aR counter 20.4 | V1R ag confirm inactive | OXTR counter inactive
O=C(NNC(=O)c1ccc(Br)o1)c1csc(N2CCOCC2)n1	none (no result: TRPN1 ag, TRPML3 agonist)
CCCC(=O)c1ccc(N2CCN(C(=O)c3ccccc3)CC2)c(F)c1	none
CC(OC(=O)/C(C#N)=C/c1ccc(N(C)C)cc1)C(=O)N(C)Cc1ccccc1 (stereo not drawn)	V1aR counter 30.3 (no result: TRPN1 ag, TRPML3 agonist) | V1R ag confirm 31.6 | OXTR counter inactive
NC(=NCc1ccccc1)c1cccc([N+](=O)[O-])c1	none (no result: TRPN1 ag, TRPML3 agonist)
Cc1ccc(NC(=O)Nc2c(C)n(C)n(-c3ccccc3)c2=O)cc1	V1aR counter 21.2 (no result: TRPN1 ag, TRPML3 agonist) | V1R ag confirm inactive | OXTR counter inactive
C#CCOCCOCCOCCNc1nc(N2CCN(C(=O)CCCCCCCCCCNC(=O)[C@H](CCCCN)n3cc(C)nn3)CC2)nc(N2CCN(C(=O)CCCCCCCCCCNC(=O)[C@@H]([C@H](C)O)n3cc(C)nn3)CC2)n1	V1aR counter 30.7 (no result: TRPN1 ag, TRPML3 agonist) | V1R ag confirm inactive | OXTR counter inactive
Cc1ccc(S(=O)(=O)NCC(=O)N/N=C/c2ccc(Cl)cc2)cc1	V1aR counter 21.9 | V1R ag confirm inactive | OXTR counter inactive
COc1ccc(OC)c(C2=NS(=O)(=O)N(C)C(C(=O)NCc3cccs3)=C2)c1	V1aR counter 22.0 (no result: TRPN1 ag, TRPML3 agonist) | V1R ag confirm inactive | OXTR counter 25.0
COc1ccc(OC)c(S(=O)(=O)N2CCc3ccccc32)c1	none
COC(=O)[C@H](Cc1c[nH]c2ccccc12)NC(=O)Cc1c[nH]c2ccccc12	V1aR counter 21.5 (no result: TRPN1 ag, TRPML3 agonist) | V1R ag confirm inactive | OXTR counter inactive
CS(=O)(=O)c1ccc(Cl)c(NC(=O)COC(=O)CCc2c[nH]c3ccccc23)c1	V1aR counter 27.7 (no result: TRPN1 ag, TRPML3 agonist) | V1R ag confirm inactive | OXTR counter inactive
CCCN(C#N)c1nc(NCC)nc(NC(C)C)n1	none
Nc1c(C(=O)Nc2nccs2)sc2nc(-c3cccs3)cc(C(F)(F)F)c12	V1aR counter 34.5 | V1R ag confirm 23.9 | OXTR counter 34.3
Cc1nnc(NC(=O)c2cc(-c3ccncc3)nc3c(C)cccc23)s1	OXTR potentiate 14.8 (no result: TRPN1 ag, TRPML3 agonist) | OXTR pot cf inactive
CCOC(=O)c1cnc2cc(-c3ccc(C)cc3)nn2c1-c1ccccc1	OXTR potentiate 14.1 | OXTR pot cf inactive
C#CCOCCOCCOCCNc1nc(N2CCN(C(=O)CCCCCCCCCCNC(=O)[C@@H](CCC(=O)O)n3cc(CCCCCN)nn3)CC2)nc(N2CCN(C(=O)CCCCCCCCCCNC(=O)[C@H](CCCCN)n3cc(C[C@@H](C)CC)nn3)CC2)n1	V1aR counter 44.8 (no result: TRPN1 ag, TRPML3 agonist) | V1R ag confirm 43.6 | OXTR counter inactive
CC(=O)Nc1cccc(-n2nnc(SCC(=O)c3ccccc3)n2)c1	none
Cc1ccc(C)c(Nc2c([N+](=O)[O-])ccc3nonc23)c1	V1aR counter 22.2 (no result: TRPN1 ag, TRPML3 agonist) | V1R ag confirm inactive | OXTR counter inactive
C#CCOCCOCCOCCNc1nc(N2CCN(C(=O)CCCCCCCCCCNC(=O)Cn3cc(CCCCCN)nn3)CC2)nc(N2CCN(C(=O)CCCCCCCCCCNC(=O)Cn3cc(C[C@@H](C)O)nn3)CC2)n1	V1aR counter 26.9 (no result: TRPN1 ag, TRPML3 agonist) | V1R ag confirm inactive | OXTR counter inactive
CCOc1ccc(NS(=O)(=O)c2ccc(C(=O)N3CCCCCC3)cc2)cc1	none (no result: TRPN1 ag, TRPML3 agonist)
COC(=O)c1cc(CN2CCN(c3ccccc3)CC2)ccc1O	none (no result: TRPN1 ag, TRPML3 agonist)
COC(=O)c1cc(C(=O)OCC(=O)Nc2ccc(N3CCOCC3)cc2)cc([N+](=O)[O-])c1	none (no result: TRPN1 ag, TRPML3 agonist)
CCOC(=O)c1csc(NC(=O)COc2ccc(Cl)cc2Cl)n1	V1aR counter 22.3 | V1R ag confirm inactive | OXTR counter inactive
